Among the data in ChEMBL document CHEMBL3102701, “Polyandric acid A, a clerodane diterpenoid from the Australian medicinal plant Dodonaea polyandra, attenuates pro-inflammatory cytokine secretion in vitro and in vivo” (J Nat Prod, 2014) are Activity and inhibition values, retold here.

Activity calls are given as the source filed them. No cut-off for these calls is given here.

The subject of series [1] is Mus musculus. The series is described as follows: Antiinflammatory activity in Balb/C chronic mouse ear edema model assessed as reduction in TPA-induced myeloperoxidase accumulation at 0.9 umol/ear administered topically, bid from day 7 to day 10 measured every day during compound administration relative to control. Type of series: functional. More on the design: scale not given: the % may be the effect or the level left. In a few lines: (§1)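 Chronic TPA ear model in male Balb/C mice: topical dosing at 0.9 μmol/ear in ethanol, twice daily days 7–9 and once on day 10, then euthanasia. 5 mm ear punches were homogenized in 80 mM PBS pH 5.4 with 0.5% HTAB and centrifuged. Supernatant in duplicate was reacted with H2O2 and 18.4 mM tetramethylbenzidine for 3 min at 37 °C. Stopped with sodium acetate pH 3.0; A600 read as neutrophil marker.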

In series [2] the test system is Mus musculus. Description: Antiinflammatory activity in Balb/C chronic mouse ear edema model assessed as reduction in TPA-induced edema at 0.9 umol/ear administered topically, bid from day 7 to day 10 measured every day during compound administration relative to control. It counts as functional. More on the design: scale not given: the % may be the effect or the level left. In outline: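 Male Balb/C mice, 7–9 weeks old, acclimated at least 4 days. 20 μL TPA (125 μg/mL) was applied to inner and outer surfaces of both ears on alternate days from day 0. Test agent at 0.9 μmol/ear in 20 μL ethanol was applied topically to both ears morning and afternoon on days 7–9, with one more dose on day 10 morning. Ear thickness was read with a digital micrometer on days 0–4 and 7–10; means ± SEM, n ≥ 6.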

Series [3] deals with THP-1. Description: Antiinflammatory activity in human THP1 cells assessed as inhibition of TPA/ionomycin-induced extracellular TNF-alpha production at 5 uM incubated 1 hr prior to TPA/ionomycin challenge measured after 24 hrs by ELISA. Type of series: functional, cell-based. In a few lines:
(§2)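 THP-1 monocytes (100 000/well) in RPMI-1640 preincubated 1 h with test agent, ethanol ≤0.05%. Stimulated with TPA 40 ng/mL/ionomycin 1 μM (final) for 24 h at 37 °C, 5% CO2. Supernatant kept for extracellular cytokines. Washed cells were lysed in ice-cold RIPA with protease inhibitors for intracellular IL-1β and pro-IL-1β. ELISA read-out; n = 6.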

Series [4] concerns THP-1. The series is described as follows: Antiinflammatory activity in human THP1 cells assessed as inhibition of TPA/ionomycin-induced intracellular IL-1beta level at 5 uM incubated 1 hr prior to TPA/ionomycin challenge measured after 24 hrs by ELISA. It counts as functional, cell-based. In a few lines: as §2
Series [5] concerns THP-1. The series is described as follows: Antiinflammatory activity in human THP1 cells assessed as inhibition of TPA/ionomycin-induced intracellular proIL-1beta level at 5 uM incubated 1 hr prior to TPA/ionomycin challenge measured after 24 hrs by ELISA. It counts as functional, cell-based. In outline:
as §2
(In general: An ELISA detects its analyte on a solid surface through an enzyme-linked reagent.)

Series [6] concerns THP-1. The series is described as follows: Antiinflammatory activity in human THP1 cells assessed as inhibition of TPA/ionomycin-induced extracellular IL-1beta level at 5 uM incubated 1 hr prior to TPA/ionomycin challenge measured after 24 hrs by ELISA. It counts as functional, cell-based. In a few lines:
as §2

The subject of series [7] is THP-1. Description: Antiinflammatory activity in human THP1 cells assessed as inhibition of TPA/ionomycin-induced TNF-alpha production at 30 uM incubated 1 hr prior to TPA/ionomycin challenge measured after 24 hrs by ELISA. Type of series: functional. In outline: as §2
Series [8] relates to neonatal human epidermal keratinocytes (Homo sapiens). The series is described as follows: Antiinflammatory activity in human NHEK cells assessed as inhibition of TPA/ionomycin-induced extracellular TNF-alpha production at 3 uM incubated for 1 hr prior to TPA/ionomycin challenge measured after 24 hrs by ELISA.
Series [9] shares this test system. The series is described as follows: Antiinflammatory activity in human NHEK cells assessed as inhibition of TPA/ionomycin-induced IL-1alpha production at 0.3 to 30 uM incubated for 1 hr prior to TPA/ionomycin challenge measured after 6 to 24 hrs by ELISA.
For series [10] the test system is unchanged. The series is described as follows: Antiinflammatory activity in human NHEK cells assessed as inhibition of TPA/ionomycin-induced IL-8 production at 0.3 to 30 uM incubated for 1 hr prior to TPA/ionomycin challenge measured after 6 to 24 hrs by ELISA.
Series [11] is described as follows: Cytotoxicity against human NHEK cells assessed as cell viability at <60 uM after 24 hrs by MTS assay. Type of series: cell-based. In outline:
(§3)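 MTS viability: cells at 50 000/well were preincubated 1 h, then serial half-dilutions of test agent were added. After 24 h incubation, MTS reagent was added for 1 h and absorbance read at 492 nm.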
On the technique in general: Tetrazolium assays rely on reduction of a dye to a coloured formazan, in cell work by metabolically active cells.

The subject of series [12] is THP-1. Description: Antiinflammatory activity in human THP1 cells assessed as inhibition of TPA/ionomycin-induced extracellular IL-1beta level at 3 uM incubated 1 hr prior to TPA/ionomycin challenge measured after 24 hrs by ELISA. It counts as functional. In a few lines:
as §2

In series [13] the test system is Mus musculus. The series is described as follows: Antiinflammatory activity in Balb/C chronic mouse ear edema model assessed as reduction in TPA-induced scaling in ears at 0.9 umol/ear administered topically, bid from day 7 to day 10 measured every day during compound administration relative to control. It counts as functional, organism-based.
The nature of series [14]: Antiinflammatory activity in human NHEK cells assessed as inhibition of TPA/ionomycin-induced extracellular IL-6 production at 30 uM incubated for 1 hr prior to TPA/ionomycin challenge measured after 24 hrs by ELISA. It counts as functional. In a few lines: (§4)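 Primary neonatal keratinocytes (passage ≤3) seeded at 10 000/well for 18 h at 37 °C, 5% CO2, then given fresh medium. Preincubated 1 h with test agent, then stimulated with TPA 40 ng/mL/ionomycin 1 μM. Supernatants taken at 6 and 24 h, centrifuged and stored at −80 °C. Extracellular cytokines measured by ELISA; means ± SEM, n = 6.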

Series [15] has as its system RAW264.7. The series is described as follows: Antiinflammatory activity in mouse RAW264.7 cells assessed as inhibition of LPS-induced NO production at 3 to 30 uM incubated for 1 hr prior to LPS-challenge measured after 24 hrs by Greiss assay. Type of series: functional, cell-based. In outline: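 RAW264.7 macrophages (100 000/well) in DMEM preincubated 1 h with test agent at 3 or 30 μM. Stimulated with LPS 1 μg/mL final for 24 h at 37 °C, 5% CO2. Supernatant nitrite measured by Griess reaction (sulfanilic acid and N-naphthylethylenediamine in 5% HCl, 10 min at 37 °C). A540 read against a sodium nitrite standard curve; n = 8.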

Series [16] concerns THP-1. Description: Cytotoxicity against human THP1 cells assessed as cell viability at 30 uM after 24 hrs by MTS assay. Type of series: cell-based. Conditions: thp-1, 24 h. In a few lines:
as §3

A short description of series [17]: Cytotoxicity against human NHEK cells assessed as cell viability at 30 uM after 24 hrs by MTS assay. Type of series: cell-based. In outline:
as §3

In series [18] the test system is Mus musculus. The series is described as follows: Antiinflammatory activity in Balb/C chronic mouse ear edema model assessed as reduction in influx of neutrophils at 0.9 umol/ear administered topically, bid from day 7 to day 10 measured every day during compound administration relative to control. It counts as functional, organism-based. In a few lines:
as §1

The test system of series [19] is THP-1. The series is described as follows: Antiinflammatory activity in human THP1 cells assessed as inhibition of TPA/ionomycin-induced intracellular proIL-1beta level at 30 uM incubated 1 hr prior to TPA/ionomycin challenge measured after 24 hrs by ELISA. Type of series: functional. In a few lines: as §2
The test system of series [20] is neonatal human epidermal keratinocytes (Homo sapiens). Description: Antiinflammatory activity in human NHEK cells assessed as inhibition of TPA/ionomycin-induced extracellular TNF-alpha production at 30 uM incubated for 1 hr prior to TPA/ionomycin challenge measured after 6 to 24 hrs by ELISA.
Series [21] relates to Mus musculus. The series is described as follows: Antiinflammatory activity in Balb/C chronic mouse ear edema model assessed as reduction in TPA-induced redness in ears at 0.9 umol/ear administered topically, bid from day 7 to day 10 measured every day during compound administration relative to control. It counts as functional, organism-based.
Series [22] can be described thus: Antiinflammatory activity in human NHEK cells assessed as inhibition of TPA/ionomycin-induced extracellular TNF-alpha production at 3 uM incubated for 1 hr prior to TPA/ionomycin challenge measured after 6 hrs by ELISA. It counts as functional. In outline:
as §4

Series [23] has as its system THP-1. The series is described as follows: Antiinflammatory activity in human THP1 cells assessed as inhibition of TPA/ionomycin-induced extracellular IL-1beta level at 30 uM incubated 1 hr prior to TPA/ionomycin challenge measured after 24 hrs by ELISA. Type of series: functional. In a few lines:
as §2

For series [24], the system named is Mus musculus. Description: Antiinflammatory activity in Balb/C chronic mouse ear edema model assessed as reduction in TPA-induced flaky appearance in ears at 0.9 umol/ear administered topically, bid from day 7 to day 10 measured every day during compound administration relative to control. Type of series: functional, organism-based.
Series [25] can be described thus: Antiinflammatory activity in human NHEK cells assessed as inhibition of TPA/ionomycin-induced extracellular IL-6 production at 30 uM incubated for 1 hr prior to TPA/ionomycin challenge measured after 6 hrs by ELISA. It counts as functional. In a few lines:
as §4

Series [26] concerns Mus musculus. Description: Antiinflammatory activity in Balb/C mouse ear edema model assessed as reduction of TPA-induced IL-1beta production at 0.9 umol/ear by ELISA relative to control. It counts as functional. Details: scale not given: the % may be the effect or the level left. In a few lines: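 Acute TPA ear model in male Balb/C mice, killed 6 h after treatment (0.9 μmol/ear topical). 5 mm ear punches were homogenized in 50 mM Tris-HCl pH 7.4/1 mM EDTA with protease inhibitors, then held 15 min on ice with 1% Triton X-100. Spun at 9500g, 4 °C; supernatant assayed by ELISA. Basal untreated-ear levels were subtracted.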

In series [27] the test system is RAW264.7. The series is described as follows: Cytotoxicity against mouse RAW264.7 cells assessed as cell viability at <60 uM after 24 hrs by MTS assay. Type of series: cell-based. The note with it: raw264.7, 24 h. In a few lines:
as §3

Series [28] concerns THP-1. Description: Cytotoxicity against human THP1 cells assessed as cell viability at <60 uM after 24 hrs by MTS assay. Type of series: cell-based. Conditions: thp-1, 24 h. In outline:
as §3

The subject of series [29] is THP-1. Description: Antiinflammatory activity in human THP1 cells assessed as inhibition of TPA/ionomycin-induced intracellular IL-1beta level at 30 uM incubated 1 hr prior to TPA/ionomycin challenge measured after 24 hrs by ELISA. It counts as functional. In a few lines: as §2

Turning to `CCC(=O)OCC(=O)[C@@]1(OC(=O)CC)[C@@H](C)C[C@H]2[C@@H]3CCC4=CC(=O)C=C[C@]4(C)[C@@]3(F)[C@@H](O)C[C@@]21C` [BETAMETHASONE DIPROPIONATE], the Activity in the series with Mus musculus [1] was found to be 90%; in the series with Mus musculus [2], 54.2%.

As for `Cc1ccc(S(=O)(=O)/C=C/C#N)cc1`, the inhibition entry in the series with THP-1 [3], in the series on THP-1 [4], in the series with THP-1 [5] and in the series on THP-1 [6] was “Active” in each case.

As for `C[C@]1(CCc2ccoc2)[C@H](COC(=O)c2ccccc2)CC[C@@]2(C)C(C(=O)O)=C[C@H](O)C[C@H]12`, the inhibition (usually the change of the read-out against control, counted positive when it falls) at 30 µM is 19.7% in the series with THP-1 [7]; 41.5% in series [14]; 17% with THP-1 [19]; 26.3% in the series on THP-1 [23]; 33.2% in series [25]; 15% in the series on THP-1 [29]. Also, the inhibition entry (in series [8]; in series [9]; in series [10]; with RAW264.7 [15]; in series [20]) was “inactive” throughout. In addition, the Activity with Mus musculus [1] was 81.5%; in series [11] it was “Non-toxic”; in the series on THP-1 [16] it was “Non-toxic”; in series [17], “Non-toxic”; with Mus musculus [2], 41.1%; in the series on Mus musculus [26], 78%. In addition, the Activity result in the series on RAW264.7 [27] and in the series with THP-1 [28] was “Non-toxic” each time. Also, the values for the inhibition at 3 µM (in the series with THP-1 [12]; in series [22]) were 18% and 26.2%, respectively. In addition, the result with Mus musculus [13], in the series on Mus musculus [18], in the series on Mus musculus [21] and with Mus musculus [24] was Active.
